Test results as given in ChEMBL document CHEMBL3865805, “Discovery and antiplatelet activity of a selective PI3Kβ inhibitor (MIPS-9922)” (Eur J Med Chem, 2016).
≈ marks a conversion by molar mass, not a printed value. Calls of active or inactive are those of the source. The calls are words filed in the database; no cut-off is given here.

Columns and labels:
[1] = biological target: T1, Phosphatidylinositol 4,5-bisphosphate 3-kinase catalytic subunit beta isoform (Homo sapiens, UniProt P42338); experiment: Inhibition of PI3Kbeta in human washed platelets assessed as suppression of ADP-induced platelet aggregation at 0.5 uM preincubated for 5 mins followed by 5 to 10 uM ADP stimulation after 10 mins by light transmission aggregometric analysis
In short: (§1)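 Washed human platelets in an aggregometer. Inhibitor at 0.5 µM. Aggregation induced by 5, 10 or 25 µM ADP; percent inhibition read.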

[2] = Tmax in Sprague-Dawley rat at 20 mg/kg, po via gavage by LC-MS analysis; type: ADME, organism-based; settings: in vivo
In short: (§2)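 Sprague Dawley rats, n=2 per route. Single dose: 3 mg/kg intravenous or 20 mg/kg oral. Plasma concentration followed over time. Half-life, volume of distribution, clearance, Tmax and oral bioavailability derived from the plasma concentration-time profiles.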

[3] = Effect on platelet tethering in human washed platelets at 0.1 to 5 uM; type: ADME, cell-based
[4] = Blood clearance in rat by LC-MS analysis; type: ADME, tissue-based; settings: whole blood
[5] = Volume of distribution at steady state in Sprague-Dawley rat at 3 mg/kg, iv by LC-MS analysis; type: ADME, organism-based; settings: in vivo, read-out: Vdss; in short: as §2
[6] = Antiplatelet activity against human washed platelets assessed as shear-induced stationary platelet adhesion to vWF matrix at 1 to 5 uM preincubated for 5 mins followed by blood perfusion after 4 mins relative to control; type: functional
In short: (§3)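 Human whole blood, anticoagulated, perfused over a vWf matrix at 1800 s^-1 for 4 min; stationary platelet adhesion scored. Vehicle DMSO 0.25% taken as 100%. Drug tested up to 5 µM. t test against 0.1 µM drug.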

[7] = Apparent oral bioavailability in Sprague-Dawley rat at 20 mg/kg administered via gavage by LC-MS analysis; type: ADME, organism-based; settings: in vivo, read-out: Fapp; in short: as §2
[8] = Plasma clearance in Sprague-Dawley rat at 3 mg/kg, iv by LC-MS analysis; type: ADME, organism-based; in short: as §2
[9] = Aqueous solubility of compound at pH 6.5 by turbidimetric solubility assay; type: physicochemical; settings: buffer
albumin = albumin (Homo sapiens, UniProt P02768); experiment: Protein binding to human serum albumin by HPLC analysis; type: ADME; settings: read-out: PB (converted)
[10] = Effect on platelet translocation in human washed platelets at 0.1 to 5 uM; type: ADME, cell-based
[11] = Distribution constant, logD of compound at pH 3; type: physicochemical; settings: buffer
[12] = Stability in Sprague-Dawley rat plasma at […] after 4 hrs by UPLC-MS analysis; type: ADME, cell-free
[13] = biological target: T1, Phosphatidylinositol 4,5-bisphosphate 3-kinase catalytic subunit beta isoform; experiment: Inhibition of PI3Kbeta in human platelet-rich plasma assessed as suppression of ADP-induced platelet aggregation preincubated for 5 mins followed by ADP stimulation after 10 mins by light transmission aggregometric analysis
In short: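 Human platelet-rich plasma stimulated with ADP; aggregation measured over a concentration range of inhibitor, and IC50 taken from the dose-response curve.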

Platelet = experiment: Antiplatelet activity against human washed platelets assessed as reduction in shear-induced stationary platelet adhesion to vWF matrix preincubated for 5 mins followed by blood perfusion after 4 mins; type: functional, cell-based; in short: as §3
Mus musculus [14] = experiment: Antithrombosis activity in C57BL/6 mouse model of electrolytic injury induced occlusive thrombus formation assessed as prevention of arterial thrombi formation by measuring effect on carotid artery blood flow volume at 2.5 mg/kg, iv administered through bolus prior to electrolytic injury measured after 60 mins; type: functional, organism-based
In short: (§4)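 Electrolytic injury to the mouse carotid artery; 2.5 mg/kg given iv in saline (n = 8) against saline control (n = 8). Carotid blood flow (ml/min per 100 g body weight) monitored after injury, and flow volume taken as area under the curve over the 60-min period; mean ± S.E.M.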

Rattus norvegicus = experiment: Toxicity in Sprague-Dawley rat at 20 mg/kg, po administered via gavage or 3 mg/kg, iv; type: organism-based; settings: in vivo
[15] = Apparent half life in Sprague-Dawley rat at 3 mg/kg, iv by LC-MS analysis; type: ADME, organism-based; settings: in vivo, read-out: t1/2(app); in short: as §2
[16] = biological target: T1, Phosphatidylinositol 4,5-bisphosphate 3-kinase catalytic subunit beta isoform; experiment: Inhibition of PI3Kbeta in human washed platelets assessed as suppression of ADP-induced integrin alpha2bbeta3 activation preincubated for 5 mins followed by ADP stimulation after 10 mins by OG-FNG-based FACS analysis
In short: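 Washed human platelets stimulated with ADP (5 µM). Integrin αIIbβ3 activation read as Oregon-Green fibrinogen binding by flow cytometry. DMSO 0.25% control set as 100%. n = 3, mean ± SEM. t test against 0.001 µM drug.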

[17] = biological target: T1, Phosphatidylinositol 4,5-bisphosphate 3-kinase catalytic subunit beta isoform; experiment: Inhibition of PI3Kbeta in human washed platelets assessed as suppression of ADP-induced platelet aggregation at 0.5 uM preincubated for 5 mins followed by 25 uM ADP stimulation after 10 mins by light transmission aggregometric analysis; in short: as §1
Mus musculus [18] = experiment: Toxicity in C57BL/6 mouse model of electrolytic injury induced occlusive thrombus formation assessed as excessive blood loss at 2.5 mg/kg, iv bolus administration; type: organism-based; settings: in vivo
In short: (§5)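 Mouse tail bleeding assay after 2.5 mg/kg iv (n = 8) against vehicle, 0.01% DMSO (n = 8). Tail bleeding time recorded; blood loss quantified as absorbance of haemoglobin at 575 nm.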

Mus musculus [19] = experiment: Toxicity in C57BL/6 mouse model of electrolytic injury induced occlusive thrombus formation assessed as increase in tail bleeding time at 2.5 mg/kg, iv bolus administration; type: organism-based; settings: in vivo; in short: as §5
[20] = Clearance in rat by LC-MS analysis relative to hepatic blood flow; type: ADME, Liver; settings: in vivo
[21] = Aqueous solubility of compound in saline; type: physicochemical; settings: buffer
[22] = Distribution constant, logD of compound at pH 7.4; type: physicochemical; settings: buffer
[23] = biological target: T2, Proteinase-activated receptor 1 (Homo sapiens) (UniProt P25116); experiment: Inhibition of PAR1 in human washed platelets assessed as suppression of TRAP-induced integrin alpha2bbeta3 activation preincubated for 5 mins followed by TRAP stimulation after 10 mins by OG-FNG-based FACS analysis
T2 sequence (whole entry): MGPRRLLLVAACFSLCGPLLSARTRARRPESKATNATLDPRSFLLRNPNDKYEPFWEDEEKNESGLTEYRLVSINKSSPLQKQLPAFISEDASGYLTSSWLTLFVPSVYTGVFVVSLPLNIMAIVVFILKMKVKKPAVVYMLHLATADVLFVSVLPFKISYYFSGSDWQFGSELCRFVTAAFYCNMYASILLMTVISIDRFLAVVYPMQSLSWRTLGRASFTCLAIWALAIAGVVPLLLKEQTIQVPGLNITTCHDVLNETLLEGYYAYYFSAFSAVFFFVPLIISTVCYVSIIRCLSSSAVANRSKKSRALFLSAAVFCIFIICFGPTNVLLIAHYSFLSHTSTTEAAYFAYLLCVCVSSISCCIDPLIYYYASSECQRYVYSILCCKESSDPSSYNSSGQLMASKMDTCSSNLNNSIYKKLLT
In short: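 Washed human platelets stimulated with TRAP at 0.5–1 µM, chosen by donor response. αIIbβ3 activation read as Oregon-Green fibrinogen binding by flow cytometry. DMSO 0.25% control set as 100%. n = 4-7, mean ± SEM.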

[24] = biological target: T1, Phosphatidylinositol 4,5-bisphosphate 3-kinase catalytic subunit beta isoform; experiment: Inhibition of PI3Kbeta in human washed platelets assessed as suppression of ADP-induced platelet aggregation preincubated for 5 mins followed by ADP stimulation after 10 mins by light transmission aggregometric analysis
In short: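 Washed human platelets in a conventional aggregometer. Aggregation induced by ADP; IC50 taken from the dose-response curve.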

[25] = Drug excretion in iv dosed rat urine by LC-MS analysis; type: ADME, organism-based; settings: read-out: Drug excretion
[26] = Aqueous solubility of compound at pH 2 by turbidimetric solubility assay; type: physicochemical; settings: buffer
Mus musculus [27] = experiment: Antithrombosis activity in C57BL/6 mouse model of electrolytic injury induced occlusive thrombus formation assessed as prevention of arterial thrombi formation by measuring effect on rate of carotid artery blood flow at 2.5 mg/kg, iv administered through bolus prior to electrolytic injury; type: functional, organism-based; in short: as §4
[28] = Intrinsic clearance in rat liver microsomes at 1 uM after 60 mins in presence of NADPH by UPLC-MS analysis; type: ADME; settings: read-out: CLH
[29] = Intrinsic clearance in human liver microsomes at 1 uM after 60 mins in presence of NADPH by UPLC-MS analysis; type: ADME; settings: read-out: CLH

T1 sequence (P42338 whole entry, looked up, canonical isoform): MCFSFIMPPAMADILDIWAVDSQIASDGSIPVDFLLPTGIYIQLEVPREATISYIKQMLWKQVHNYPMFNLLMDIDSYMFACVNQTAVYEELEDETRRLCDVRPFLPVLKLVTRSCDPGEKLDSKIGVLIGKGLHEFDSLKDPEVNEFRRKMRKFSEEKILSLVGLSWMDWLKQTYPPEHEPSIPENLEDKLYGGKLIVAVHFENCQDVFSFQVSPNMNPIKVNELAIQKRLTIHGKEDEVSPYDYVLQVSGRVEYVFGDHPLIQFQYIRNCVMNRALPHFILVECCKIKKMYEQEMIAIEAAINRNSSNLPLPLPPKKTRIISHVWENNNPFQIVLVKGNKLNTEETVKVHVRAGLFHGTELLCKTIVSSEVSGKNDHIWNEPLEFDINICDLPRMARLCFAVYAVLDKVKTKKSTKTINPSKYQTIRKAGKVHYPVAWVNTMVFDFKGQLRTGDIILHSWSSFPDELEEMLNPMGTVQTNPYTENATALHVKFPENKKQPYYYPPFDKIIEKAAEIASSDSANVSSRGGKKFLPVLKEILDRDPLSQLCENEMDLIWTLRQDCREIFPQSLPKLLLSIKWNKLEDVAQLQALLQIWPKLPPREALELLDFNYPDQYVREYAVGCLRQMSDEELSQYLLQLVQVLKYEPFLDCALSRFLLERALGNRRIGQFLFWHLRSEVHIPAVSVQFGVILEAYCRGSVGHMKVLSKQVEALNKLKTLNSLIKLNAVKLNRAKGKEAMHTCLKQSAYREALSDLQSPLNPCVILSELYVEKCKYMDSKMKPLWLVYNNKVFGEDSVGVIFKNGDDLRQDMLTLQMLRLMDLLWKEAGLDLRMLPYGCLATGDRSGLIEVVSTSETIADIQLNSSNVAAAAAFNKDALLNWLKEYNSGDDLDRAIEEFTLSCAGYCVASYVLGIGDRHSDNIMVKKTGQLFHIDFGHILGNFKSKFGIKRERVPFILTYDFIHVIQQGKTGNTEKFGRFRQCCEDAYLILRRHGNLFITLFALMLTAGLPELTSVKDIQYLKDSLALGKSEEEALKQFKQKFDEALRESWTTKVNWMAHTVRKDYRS
albumin, sequence (P02768 whole entry): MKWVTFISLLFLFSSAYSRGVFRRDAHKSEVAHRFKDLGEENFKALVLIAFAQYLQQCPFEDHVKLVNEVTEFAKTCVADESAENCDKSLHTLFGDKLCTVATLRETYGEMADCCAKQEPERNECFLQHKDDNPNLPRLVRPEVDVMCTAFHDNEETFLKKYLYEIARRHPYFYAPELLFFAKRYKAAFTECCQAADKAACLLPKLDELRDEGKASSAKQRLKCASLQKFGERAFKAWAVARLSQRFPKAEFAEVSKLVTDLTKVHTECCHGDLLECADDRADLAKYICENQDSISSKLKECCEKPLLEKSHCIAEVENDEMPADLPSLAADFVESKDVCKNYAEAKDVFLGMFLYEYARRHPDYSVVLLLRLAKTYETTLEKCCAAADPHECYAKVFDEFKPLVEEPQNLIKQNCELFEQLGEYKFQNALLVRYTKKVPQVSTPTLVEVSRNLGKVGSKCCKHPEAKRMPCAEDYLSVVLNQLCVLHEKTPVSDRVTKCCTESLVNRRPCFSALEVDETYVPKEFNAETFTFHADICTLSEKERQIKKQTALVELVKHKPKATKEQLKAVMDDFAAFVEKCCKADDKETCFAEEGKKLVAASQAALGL

inhibition [1]: Active
Tmax [2]: 1 to 4 h
clearance [4]: 39 mL/min/kg
Vd [5]: 8.6 L/kg
bioavailability [7]: 26%
clearance [8]: 67 mL/min/kg
solubility kinetic [9]: 6.3 to 12.5 µg/mL (≈ 11.2 to 22.2 µM)
fraction unbound (albumin): 0.03
logD [11]: 3
Stability [12]: Stable
inhibition [13]: Dose-dependent effect
half-life [15]: 2.8 to 3 h
inhibition [16]: Dose-dependent effect
inhibition [17]: 15%
CL [20]: 60%
solubility [21]: Soluble
logD [22]: 3.7
inhibition [23]: Dose-dependent effect
inhibition [24]: Dose-dependent effect
dose excreted [25]: < 0.1%
solubility kinetic [26]: > 100 µg/mL
microsomal CLint at 1 µM [28]: 43 µL/min/mg
microsomal CLint at 1 µM [29]: 22 µL/min/mg
SMILES: N[C@@H](Cc1ccccc1)C(=O)N1CCN(c2nc(N3CCOCC3)nc(-n3c(C(F)F)nc4ccccc43)n2)CC1
Activity [3]: Non-Toxic
inhibition (INH) [6]: <=60%
Activity [10]: Non-Toxic
inhibition (Platelet): Dose-dependent effect
Activity (Mus musculus [14]): Active
Activity (Rattus norvegicus): Non-Toxic
Activity (Mus musculus [18]): Non-Toxic
Activity (Mus musculus [19]): Non-Toxic
Activity (Mus musculus [27]): Active
